Data set [1] is described as follows: Drug metabolism assessed as GSTpi (unknown origin) mediated compound fluorescence activation at 1 uM in presence of 1 mM Cu2+ by HPLC analysis. Format: ADME. As to conditions: human; call rule not given here. In a few lines: (§1)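 Selectivity test: compound (1 µM) with catalytic GSTπ and each analyte in water with 1% (v/v) DMSO at pH 4.0, 37 °C for 0.5 h. Analytes were cations at 1 mM; amino acids, vitamin C, Na2S and GSH at 100 µM. Readout was fluorescence emission spectra (excitation 440 nm, recorded 450–650 nm).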

Data set [2] can be described thus: Drug localization in colon of intra-operative mouse xenografted with human HT-29/Luc cells at 40 mg/kg, iv measured after 2 hrs post dose by fluorescence imaging assay. As to conditions: in vivo. Format: ADME, organism-based. In short, it runs like this:
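Orthotopic model: 1×10^6 HT29/Luc cells were injected into the upper colon of anaesthetised nude mice (5–6 weeks old). Tumours were confirmed by bioluminescence after two weeks. Dosing was 40 mg/kg iv, with whole-body bioluminescence and fluorescence imaging at 2 h under pentobarbital anaesthesia. Organs were then excised and imaged ex vivo (ex/em 430/490 nm).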

The nature of data set [3]: Toxicity in ICR mouse assessed as induction of animal survival rate at 585.9 mg/kg, ip measured after 14 days. Format: organism-based. As to conditions: in vivo. In short, it runs like this:
(§2)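 Female ICR mice, randomised, n = 10 per group. Single intraperitoneal dose of 240.0, 300.0, 375.0, 468.8 or 585.9 mg/kg, or vehicle. Deaths recorded at 1 h, 4 h, days 1–4 and days 5–14. Body weight, drinking, eating and activity observed over 14 days. Survival percentage taken on day 14; LD50 derived from the dose–mortality data.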

A short description of data set [4]: Drug metabolism assessed as GSTpi (unknown origin) mediated compound fluorescence activation at 1 uM in presence of 100 uM Na2S by HPLC analysis. Format: ADME. As to conditions: human. In a few lines: as §1
Data set [5] can be described thus: Drug metabolism assessed as GSTpi (unknown origin) mediated compound fluorescence activation at 1 uM in presence of 100 uM vitamin C by HPLC analysis. Type of data set: ADME. Conditions: human. In a few lines:
as §1

A short description of data set [6]: Drug uptake in lysosome of human HT-29 cells at 1 uM incubated for 60 mins by Lyso-tracker based confocal fluorescence microscopy. Format: ADME, subcellular. As to conditions: ht-29, 1 h. In short, it runs like this: (§3)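 HT29 and CCD841 cells were seeded at 2×10^5 in glass-bottom dishes. They were co-incubated in DMEM with compound (1 µM) and LysoTracker Red DND-99 (1 µM). Confocal imaging used a 40× water objective. Compound channel: 405 nm laser, 480–530 nm filter. LysoTracker channel: 561 nm laser, 580–630 nm filter.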

Data set [7] can be described thus: Drug metabolism assessed as GSTpi (unknown origin) mediated compound fluorescence activation at 1 uM in presence of 1 mM Fe2+ by HPLC analysis. Format: ADME. As to conditions: human. In short, it runs like this: as §1
Data set [8] in a line: Toxicity in ICR mouse assessed as induction of animal survival rate at 375 mg/kg, ip measured after 14 days. Type of data set: organism-based. Conditions: in vivo. In a few lines:
as §2

A short description of data set [9]: Drug uptake in lysosome of human CCD-841 cells at 1 uM incubated for 60 mins by Lyso-tracker based confocal fluorescence microscopy. Format: ADME. As to conditions: 1 h. In short, it runs like this: as §3
Data set [10] in a line: Drug metabolism assessed as GSTpi (unknown origin) mediated compound fluorescence activation at 1 uM in presence of 100 uM lysine by HPLC analysis. Format: ADME. Conditions: human. In short, it runs like this:
as §1

A short description of data set [11]: Toxicity in ip dosed ICR mouse for 14 days. Format: organism-based. Conditions: in vivo. In short, it runs like this:
as §2

Data set [12] deals with HT-29. Kind of data set: Induction of autophagy in human HT-29 cells assessed as reduction in p62 protein level incubated for 72 hrs by Western blot analysis. Type of data set: functional, cell-based. In a few lines: (§4)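 HT29 cells (1.5×10^5/mL) exposed to compound or vehicle for 72 h, then lysed. Lysates (0.05 mg/lane) run on 12% SDS-PAGE, transferred to nitrocellulose, blocked with 5% non-fat milk and probed for LC3, p62, beclin-1 and β-actin. Bands quantified relative to β-actin, with LC3-II/LC3-I ratio also calculated; means ± SD from three independent assays.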
In general terms: A western blot detects proteins with antibodies after separation by electrophoresis.

Data set [13] is described as follows: Drug metabolism assessed as GSTpi (unknown origin) mediated compound fluorescence activation at 1 uM in presence of 100 uM histidine by HPLC analysis. Type of data set: ADME. As to conditions: human. In a few lines: as §1
The nature of data set [14]: Toxicity in ICR mouse assessed as induction of abnormality in eating behavior at 240 mg/kg, ip for 14 days. As to conditions: in vivo, 336 h. Type of data set: organism-based. In short, it runs like this:
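Female ICR mice (n = 10 per group) given a single intraperitoneal dose at 240.0, 300.0, 375.0, 468.8 or 585.9 mg/kg, or vehicle. Deaths recorded at 1 h, 4 h and daily through day 14. Body weight, drinking, eating and activity observed for abnormality; LD50 derived from mortality.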

Data set [15] relates to HT-29. Description: Antitumor activity against human HT-29 cells xenografted in nude BALB/c mouse assessed as tumor weight level at 40 mg/kg, ip dosed every day for 21 days (reference value: 1.49 +/- 0.27 g). Type of data set: functional. Background: In xenograft studies the graft and the host belong to different species.
Data set [16] in a line: Drug metabolism assessed as GSTpi (unknown origin) mediated compound fluorescence activation at 1 uM in presence of 100 uM alanine by HPLC analysis. Type of data set: ADME. As to conditions: human. In a few lines:
as §1

For the next data set, the system named is HepG2. Kind of data set: Antiproliferative activity against human HepG2 cells by MTT assay. Format: functional, cell-based. In short, it runs like this: (§5)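 MTT assay. Cells were grown in DMEM/RPMI 1640 with 10% FBS, penicillin and streptomycin at 37 °C under 5% CO2. After a PBS wash, cells got 0.5 mg/mL MTT for 3 h at 37 °C. Formazan was dissolved in DMSO and absorbance read at 570 nm. Inhibition was expressed as a percentage and IC50 calculated. Means ± SD come from three separate experiments.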

Data set [17] can be described thus: Drug localization in tumor of intra-operative mouse xenografted with human HT-29/Luc cells at 40 mg/kg, iv measured over 7 hrs post dose by fluorescence imaging assay. Type of data set: ADME, organism-based, Neoplasm. Conditions: in vivo.
The nature of data set [18]: Toxicity in ICR mouse assessed as induction of animal death at 240 to 585.9 mg/kg, ip measured after 4 hrs. Conditions: in vivo. Type of data set: organism-based. In a few lines:
as §2

Data set [19] relates to HT-29. Kind of data set: Induction of autophagy in human HT-29 cells assessed as increase in LC3-II protein level incubated for 72 hrs by Western blot analysis. Format: functional, cell-based. In a few lines: as §4
Data set [20] in a line: Cytotoxicity against human CCD-841 cells by MTT assay. Type of data set: cell-based. In short, it runs like this: as §5
Background: Formazan colour is commonly taken as a measure of viable cells.

The nature of data set [21]: Drug metabolism assessed as GSTpi (unknown origin) mediated compound fluorescence activation at 1 uM in presence of 100 uM glycine by HPLC analysis. Conditions: human. Format: ADME. In a few lines:
as §1

Data set [22] in a line: Drug uptake in human CCD-841 cells at 1 uM measured within 10 mins by confocal fluorescence microscopy. Type of data set: ADME, cell-based. In a few lines:
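Cells were seeded at 2×10^5 in glass-bottom dishes and allowed to attach. Medium was then replaced with DMEM containing 1 µM compound. Confocal images were taken every minute for 60 min with a 40× water objective, 405 nm laser and 480–530 nm filter. Intracellular fluorescence intensity was quantified.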

Data set [23] deals with HT-29. Description: Induction of apoptosis in human HT-29 cells assessed as reduction in Bcl2 protein level incubated for 72 hrs by Western blot analysis. Type of data set: functional, cell-based. In a few lines:
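HT29 cells (1.5×10^5/mL) were treated for 72 h and lysed. Lysate (0.05 mg/lane) was run on 12% SDS-PAGE and transferred to nitrocellulose. After blocking in 5% non-fat milk, blots were probed for Bax, Bcl-2, cleaved caspase-3, cleaved PARP, LC3, p62 and beclin-1. Levels were normalised to β-actin, and means ± SD taken from three independent assays.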

Each structure is given as a SMILES string.

Turning to `COc1cc(-c2nc(NC(=O)OCC3=CCCCC3=O)cc3c2[nH]c2ccccc23)cc(OC)c1OC`, the Drug metabolism result in data set [1], in data set [4], in [5], in data set [7], in data set [10] and in data set [13] was “Metabolite_Notdetected” in each case. In addition, the Drug metabolism entry in data set [16] and in data set [21] was “Metabolite_Notdetected” in each case. Besides, the Drug uptake result in [2] is “Active”; in data set [6], “Active”; in [9] it was “Not Active”; in data set [17], “Active”; in data set [22] it was “Not Active”. For the same compound, the survival at 336 h turned out to be 10% in [3] and 80% in data set [8]. Moreover, in [11], the LD50 at 336 h was determined as 475 mg/kg. The Activity result in the data set on HT-29 [12] is “Dose-dependent effect”; in data set [14] it was “Non-Toxic”; with HT-29 [15], 0.48 g; in data set [18], “Non-Toxic”; in the data set on HT-29 [19], “Dose-dependent effect”; in the data set on HT-29 [23], “Dose-dependent effect”. For the same compound, the IC50 with HepG2 stood at 1.57 µM; in data set [20], 23.4 µM.

As a reminder, the LD50 is the dose expected to kill half of the subjects tested. Low values mean greater toxicity, high ones lower toxicity. Usually IC50 stands for the concentration at which inhibition is half-maximal. A higher IC50 goes with weaker potency in that assay.

The record behind these values is ChEMBL document CHEMBL4622976, “Development of pH/Glutathione-Responsive Theranostic Agents Activated by Glutathione S-Transferase π for Human Colon Cancer” (J Med Chem, 2020).
